# Assay outcomes deposited in PubChem by several laboratories.
# Most compounds without a hit are left out; they make up all but 0.74% or so of the library.
# RGS16-Gao: modulators of RGS16 binding to Galphao, primary screen, biochemical, human proteins, multiplexed bead flow cytometry; 0.38% of 220,000 active; binding response (% of control), % at 10 µM; bead-based flow cytometry RGS16-Galphao binding, fluorescence; actives lie on both sides; Regulator of G-protein signaling 16 (Homo sapiens) + Guanine nucleotide-binding protein …;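 also: Galphao activated by GDP with aluminum fluoride before binding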
# Target sequence (O15492 whole entry, looked up): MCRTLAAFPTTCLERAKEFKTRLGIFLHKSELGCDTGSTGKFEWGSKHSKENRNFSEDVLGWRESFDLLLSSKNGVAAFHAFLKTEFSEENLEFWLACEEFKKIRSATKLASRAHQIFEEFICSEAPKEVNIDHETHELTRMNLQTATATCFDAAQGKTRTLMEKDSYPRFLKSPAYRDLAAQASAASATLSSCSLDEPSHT
# Target sequence (P09471 whole entry, looked up): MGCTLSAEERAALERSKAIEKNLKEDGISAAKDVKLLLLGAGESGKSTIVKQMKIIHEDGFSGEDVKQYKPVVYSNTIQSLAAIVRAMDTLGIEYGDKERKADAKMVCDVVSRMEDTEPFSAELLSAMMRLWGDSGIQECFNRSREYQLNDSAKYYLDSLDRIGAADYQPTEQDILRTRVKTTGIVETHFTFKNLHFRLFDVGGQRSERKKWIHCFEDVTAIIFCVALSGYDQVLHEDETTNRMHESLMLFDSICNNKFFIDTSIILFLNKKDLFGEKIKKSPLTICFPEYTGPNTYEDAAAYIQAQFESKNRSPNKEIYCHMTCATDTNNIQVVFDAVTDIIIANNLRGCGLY
# RGS4-Gao reg: modulators of RGS4 binding to Galphao, primary screen, biochemical, multiplexed bead flow cytometry | binding response (% of control), % at 10 µM | 0.33% of 220,000 active | Guanine nucleotide-binding protein G(o) subunit alpha (Homo sapiens), P09471 | actives lie on both sides | AID 1415, 2008; in the data active = binding response below about 49% or above about 150%; inactive = in between;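 also: fluorescent Galphao activated with aluminum fluoride binding bead-coupled RGS4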
# Target sequence (P09471 whole entry, looked up): as above
# RGS7-Gao reg: RGS7-Galphao binding modulators, primary screen, biochemical, multiplexed bead flow cytometry | actives lie on both sides | binding response (% of control), % at 10 µM | 0.35% of 220,000 active | AID 1439, 2008; in the data active = binding response below about 49% or above about 150%; inconclusive = no clear call, values can overlap the other calls; inactive = in between;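 also: fluorescent Galphao held in activated GDP-AlF4 state binding bead-coupled RGS7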
# RGS8-Gao: RGS8-Galphao binding modulators, primary screen, biochemical, multiplexed bead flow cytometry; Guanine nucleotide-binding protein G(o) subunit alpha (Homo sapiens), P09471; actives lie on both sides; response (percent of control binding), % at 10 µM; 0.34% of 220,000 active; AID 1423, 2008; in the data active = response below about 60% or above about 140%; inactive = in between;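 also: Galphao activated as the GDP aluminium fluoride complex binding bead-coupled RGS8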
# Biofilm kill mix: clotrimazole potentiators killing C. albicans biofilm, primary screen, 4-compound mixtures; C. albicans biofilm persisters + clotrimazole, fluorescence viability; primary screen in compound mixtures of four per well; inhibition, % at 7.6 µM; 0.02% of 120,000 active;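 active = inhibition above 30.3% in the primary screen of four-compound pools, then above 30% when the compound was retested; inconclusive = passed the primary limit but could not be retested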;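 also: compounds exposed to preformed 24 h biofilms for 48 h; 0% = untreated biofilm control and 100% = clotrimazole plus chlorhexidine kill blank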
#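 Test system: C. albicans biofilms. Buffer or medium: RPMI/MOPS medium, pH 7.0. Timing: 48 h compound exposure at 37 °C. Technique: Alamar Blue fluorescence. Evaluation: percent inhibition of biofilm viability.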
# RGS4-Gao HTS: modulators of RGS–Galpha-o binding, primary screen, biochemical, multiplexed beads, flow cytometry, RGS4/7/8/16/19. RGS4–Galpha-o binding response, % at 10 µM. shares compounds with RGS16-Gao. multiplexed bead flow cytometry. 99% of 1,600 active. AID 1504, 2009;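 also: fluorescently labeled Galpha-o bound to GDP with aluminium fluoride binding biotinylated RGS beads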
# Biotin-avidin: disruption of biotin probe capture by avidin, counter-screen for RGS protein interaction modulators, biochemical, flow cytometry, bead-based | shares compounds with RGS16-Gao | streptavidin beads, fluorescein-biotin binding | inhibition, % at 10 µM | 1,700 tested, under 10 active;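 active = inhibition above 50%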;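 also: median green fluorescence of gated singlet beads compared with DMSO control wells; 0% = DMSO wells and 100% = complete loss of bead fluorescence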
# RGS8-Gao single: RGS8-Galphao binding modulators, confirmation, biochemical, multiplexed bead flow cytometry, single concentration; 3% of 1,700 active; binding response (% of control), % at 10 µM; shares compounds with RGS16-Gao; bead-based flow cytometry RGS8-Galphao binding, fluorescence; actives lie on both sides; AID 1836, 2009; in the data active = binding response below about 72% or above about 130%; inactive = in between;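 also: Galphao activated as GDP AlF4 complex before binding bead RGS8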
# RGS7-Gao confirm: RGS7-Galphao binding modulators, confirmation, biochemical, multiplexed bead flow cytometry, single concentration | shares compounds with RGS16-Gao | bead-based flow cytometry RGS7-Galphao binding; actives lie on both sides | response (percent of control binding), % at 10 µM | 7.8% of 1,700 active | AID 1837, 2009; in the data active = response below about 75% or above about 130%; inactive = in between;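 also: fluorescent Galphao activated with GDP and aluminum fluoride binding bead-coupled RGS7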
# RGS16-Gao conf: modulators of RGS16-Galphao protein binding, confirmation, biochemical, single concentration, multiplexed bead flow cytometry; shares compounds with RGS16-Gao; AID 1838, 2009; bead-based flow cytometry; actives lie on both sides; 4% of 1,700 active; response (% of control binding), % at 10 µM; in the data active = response below about 74% or above about 130%; inactive = in between;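 also: Galphao activated as the GDP aluminium fluoride complex binding bead-coupled RGS16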
# RGS4-Gao confirm: modulators of RGS4-Galphao protein binding, confirmation, biochemical, single concentration, multiplexed bead flow cytometry | shares compounds with RGS16-Gao | binding response (% of control), % at 10 µM | actives lie on both sides | 4% of 1,700 active | AID 1840, 2009; in the data active = binding response below about 74% or above about 130%; inactive = in between
# RGS19-Gao conf: regulators of RGS19-Galphao binding, confirmation, biochemical, single point, multiplexed bead flow cytometry. bead-based flow cytometry RGS19-Galphao binding; actives lie on both sides. shares compounds with RGS16-Gao. response (percent of control binding), % at 10 µM. 5% of 1,700 active. AID 1841, 2009; in the data active = response below about 50% or above about 160%; inactive = in between;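 also: 100% = no compound control and 0% = blank background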
# The depositor's hits bear a star; i = inactive; u = inconclusive; x = not tested or not shown; + = active, no number; [ ] = dose if it differs, or a comment. Unless noted, no rule for the calls is given here.
SMILES,RGS16-Gao,RGS4-Gao reg,RGS7-Gao reg,RGS8-Gao,Biofilm kill mix,RGS4-Gao HTS,Biotin-avidin,RGS8-Gao single,RGS7-Gao confirm,RGS16-Gao conf,RGS4-Gao confirm,RGS19-Gao conf
O=C(CSc1nnc(CNc2ccc(F)cc2)o1)N1c2ccccc2Sc2ccccc21,103.0,102.0,101.4,100.2,x,x,x,x,x,x,x,x
Cc1cc(C)nc(NC(=NCCc2c[nH]c3ccccc23)NC(=O)Nc2ccc(Cl)c(Cl)c2)n1,13.0*,107.8,105.9,81.5,12.4,107.8*,-0.4,100.3,100.4,100.5,100.3,108.4
Cc1ccccc1CSc1nn2c(=O)c(C)nnc2s1,127.0,115.6,211.2*[activator],84.5,29.5,115.6*,2.0,101.1,96.0,103.2,93.8,92.0
COc1ccc(N2CCN(C(=O)c3cccn4c(=O)c5ccccc5nc34)CC2)cc1,104.7,100.8,100.8,102.3,17.7,x,x,x,x,x,x,x
COc1ccc2c(c1OC)C(=O)N1N=C(c3ccc(F)cc3)CC21 (stereo unspecified),97.8,97.4,99.0,101.0,6.2,x,x,x,x,x,x,x
CCCNC(=O)NNC(=O)c1ccc(F)cc1,93.6,92.7,95.5,96.4,11.7,x,x,x,x,x,x,x
CC/C(=N/O)c1cnnc(SC)n1,16.0*,94.5,96.8,84.0,13.1,94.5*,0.3,103.5,93.6,106.4,96.0,90.6
O=C(Cc1csc(N2CCOCC2)n1)N/N=C/c1ccc(O)c(O)c1O,49.0,66.2,u,57.2*,16.6,66.2*,i,72.0*,68.4*,69.8*,79.1,36.8*
CCOC(=O)N1CCC(NC(=O)CSc2cc(=O)n(C)c3ccccc23)CC1,241.3,110.3,111.0,140.4*[activator],x,110.3*,-8.6,108.7,112.9,108.5,111.6,113.6
Cc1ccc(C(C(=O)NC2CCCC2)N(C(=O)Cc2cccs2)c2cccc(C)c2C)o1 (stereo unspecified),105.9,103.8,97.0,100.7,x,x,x,x,x,x,x,x
COc1cc(CC(NC(C)=O)C(=O)NC2CCN(C(=O)c3cc(OC)c(OC)c(OC)c3)CC2)cc(OC)c1 (stereo unspecified),283.9,110.0,119.4,140.8*[activator],15.1,110.0*,-1.3,101.6,105.2,103.5,104.1,102.3
O=C(CN1CCOCCOCCOCCOCC1)Nc1ccccc1,95.8,98.4,97.3,98.4,1.7,x,x,x,x,x,x,x
CCCC(=O)Nc1cccc(NC(=O)c2cccc([N+](=O)[O-])c2C)c1,205.3*[activator],110.4,108.6,121.0,3.0,110.4*,-0.7,96.3,94.9,92.7,94.0,84.7
COc1ccccc1NC(=O)C1CCCCC1,99.6,106.8,158.4*[activator],97.3,x,106.8*,x,x,x,x,x,x
CCOC(=O)N1CN(C(=O)OCC)CN(C(=O)OCC)C1,-22.4*,-37.6*,u,5.2*,-1.3,x,-1.1,88.7,74.1*,81.8,83.1,68.8
OCCC1CN(Cc2cccn2-c2nccs2)CCN1C1CCCCC1 (stereo unspecified),97.5,96.5,94.0,96.7,2.9,x,x,x,x,x,x,x
O=C(Cc1ccc(Cl)c(Cl)c1)Nc1ccc2[nH]c(=O)[nH]c2c1,100.4,101.0,u,100.7,15.5,x,x,x,x,x,x,x
O=S(=O)(CCc1ccccc1)N1CCOCC1,-84.7,48.0*,67.6,68.5,x,x,-1.0,96.6,81.1,90.9,84.0,88.4
O=C(NCc1ccco1)c1ccc(S(=O)(=O)N2CCCc3ccccc32)cc1,-44.4*,79.8,88.5,77.3,x,79.8*,x,x,x,x,x,x
CN(C)CCNC(=O)c1ccc2c(c1)N(Cc1ccc(F)cc1)CCS2,7.0,44.3*,61.8,60.0*,x,x,0.6,100.8,96.3,98.3,101.0,86.4
CCCCOC(=O)c1ccc(NC(=O)c2ccccc2OC)cc1,18.5*,77.4,79.1,69.8,9.7,77.4*,0.8,102.3,105.9,102.4,104.1,101.8
OCCC1CN(Cc2ccc(Oc3ncccn3)cc2)CCN1C1CCCCC1 (stereo unspecified),88.3,147.1,u,47.8*,23.2,147.1*,-0.8,101.9,99.8,102.3,99.6,96.6
CCOC(=O)c1ccccc1NC(=O)CN(c1ccc(OCC)cc1)S(C)(=O)=O,36.1,90.4,93.1,81.8,21.3,x,x,x,x,x,x,x
CC(=O)N(O)CCCCCNC(=O)CCC(=O)N(O)CCCCCNC(=O)CCC(=O)N(O)CCCCCN,35.0,60.5,55.1,51.4*,16.2,60.5*,-1.7,53.2*,57.5*,42.2*,56.6*,63.8
COc1cc2c(cc1NC(=S)NC(=O)/C=C/c1ccco1)oc1ccccc12,21.1*,102.6,98.8,89.0,12.4,102.6*,0.1,102.8,102.5,100.1,102.5,76.7
Cc1nc2ccccn2c1C(=O)CSc1ccccc1,104.8,103.5,101.8,103.6,14.0,x,x,x,x,x,x,x
Cc1ccc(N=Nc2ccc(O)c3ncccc23)cc1C,100.0,96.1,91.8,99.2,19.8,x,x,x,x,x,x,x
Cc1ccc(/C=N/N=C2/NC(=O)C(CC(=O)Nc3ccccc3)S2)o1 (stereo unspecified),101.5,103.9,98.3,99.5,9.7,x,x,x,x,x,x,x
